Compound activity as filed in PubChem BioAssay.
PfG6PD inh: PfG6PD (Plasmodium falciparum) enzyme inhibition; PfGluPho enzyme, NADPH resazurin-diaphorase fluorescence; inhibition, % at 20 µM; actives 0.78% (n = 350,000); AID 504690;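 active means inhibition reaching at least a set limit at 20 µM in the primary screen, cut at about 59% in these data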;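 further: 0% = DMSO wells with substrate and 100% = DMSO wells lacking glucose-6-phosphate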
HKDC1 inh: inhibitors of human hexokinase HKDC1 | recombinant HKDC1, G6PDH/diaphorase resazurin coupled fluorescence | Q2TB90 | actives 0.16% (n = 340,000) | inhibition, % at 20 µM;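 active means inhibition above about 35% when tested at 20 µM, limit read from the data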;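 further: plate controls were DMSO wells with enzyme for no effect and DMSO wells lacking enzyme for full effect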
Target sequence (Q2TB90 whole entry, looked up): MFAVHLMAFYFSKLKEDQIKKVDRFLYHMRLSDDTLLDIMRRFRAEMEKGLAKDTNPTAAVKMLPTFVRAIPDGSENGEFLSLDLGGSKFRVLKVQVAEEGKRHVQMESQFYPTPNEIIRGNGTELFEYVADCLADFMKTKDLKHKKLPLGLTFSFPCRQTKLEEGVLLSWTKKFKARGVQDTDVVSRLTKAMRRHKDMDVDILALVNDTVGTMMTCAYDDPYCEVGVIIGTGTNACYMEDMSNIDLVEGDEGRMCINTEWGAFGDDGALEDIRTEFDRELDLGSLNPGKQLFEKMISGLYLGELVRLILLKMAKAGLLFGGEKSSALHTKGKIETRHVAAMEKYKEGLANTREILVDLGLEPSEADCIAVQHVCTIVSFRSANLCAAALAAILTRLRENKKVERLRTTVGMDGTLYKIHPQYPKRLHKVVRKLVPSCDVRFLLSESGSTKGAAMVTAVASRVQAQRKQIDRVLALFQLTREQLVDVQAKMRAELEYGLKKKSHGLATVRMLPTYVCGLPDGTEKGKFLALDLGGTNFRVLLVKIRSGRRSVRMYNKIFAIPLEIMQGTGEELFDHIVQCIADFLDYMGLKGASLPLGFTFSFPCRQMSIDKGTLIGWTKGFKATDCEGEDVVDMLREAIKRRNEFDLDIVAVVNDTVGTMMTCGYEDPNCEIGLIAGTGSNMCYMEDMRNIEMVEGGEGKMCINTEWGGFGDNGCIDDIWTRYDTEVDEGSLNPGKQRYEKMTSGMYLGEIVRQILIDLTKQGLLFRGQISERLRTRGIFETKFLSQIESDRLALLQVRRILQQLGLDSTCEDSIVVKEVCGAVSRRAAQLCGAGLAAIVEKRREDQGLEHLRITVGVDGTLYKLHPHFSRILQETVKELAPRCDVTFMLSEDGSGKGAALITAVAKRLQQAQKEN
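System: Recombinant HKDC1 hexokinase | Amount: HKDC1 at 5 µg/mL | Reagent: Glucose with 1 mM ATP | Doses: Single 20 µM dose | Incubation: Reaction time 90 min, room temperature, protected from light | Signal: Coupled resazurin fluorescence, excitation 525 nm, emission 613 nm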
Diaph inh CS: inhibits diaphorase or chemically oxidizes, flagging diaphorase assay artifacts | diaphorase resazurin-to-resorufin fluorescence, NADH, 16 min; bacterial (C. kluyveri) enzyme, not human | inhibition, % at 20 µM | actives 0.69% (n = 190,000) | AID 1217;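 active means primary screen inhibition at 20 µM above a set limit, cut at about 50% in these data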;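 further: plate controls were DMSO with full reaction for no effect and wells lacking NADH for full effect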
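Assay system – diaphorase enzyme from Clostridium kluyveri · Amount – diaphorase 0.14 U/mL (working solution) · Times – reaction incubation of 16 min at room temperature · Controls – No-NADH positive control and DMSO neutral control · Signal – resorufin fluorescence 544/590 nm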
G6PDH CS: inhibits Leuconostoc G6PDH, flagging false hits in G6PDH-based assays; actives 0.12% (n = 200,000); inhibition, % at 5 µM; Purified L. mesenteroides G6PDH, diaphorase/resazurin coupled fluorescence, 45 min; AID 1020; in the data active means inhibition above about 50%
TbHK1 inh: T. brucei hexokinase 1 inhibition; recombinant TbHK1, G6PDH-coupled NADH A340; inhibition, % at 10 µM; actives 0.11% (n = 220,000);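 active means inhibition of 50% or more in the single-dose primary screen; inactive means inhibition below 50%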
An asterisk follows results filed as active; . = no result given. Only some compounds are listed: those with a hit (about 1.3% of all), similar ones and a draw of the others.

SMILES	PfG6PD inh	HKDC1 inh	Diaph inh CS	G6PDH CS	TbHK1 inh
COc1ccc(NS(=O)(=O)c2ccc(C)c(NC(=O)c3ccc(C)c(S(=O)(=O)N4CCOCC4)c3)c2)cc1	15	12	50*	8	-4
O=C(N/N=C/c1cc([N+](=O)[O-])ccc1O)C1CCCCC1	-15	-19	56*	16	-18
CCN1CCN(c2cc(N3CCN(C(=O)c4ccco4)CC3)c3c4c(onc24)-c2ccccc2C3=O)CC1	68*	18	.	.	.
O=C(NCc1ccccc1)c1ccc2c(=O)[nH]c3c(C(=O)NCC4CCCO4)sc(=S)n3c2c1 (centres undefined)	17	35	70*	-2	-8
CC(=O)NC(c1ccccc1)c1cc([N+](=O)[O-])c2cccnc2c1O (centres undefined)	29	15	56*	61*	6
O=C(Nc1ccc(S(=O)(=O)NC2=NCCCCC2)cc1)c1ccc(=O)[nH]c1	-13	12	9	6	1
O=C(O)C1OC(Oc2c(-c3ccc(O)c(O)c3)oc3cc(O)cc(O)c3c2=O)C(O)C(O)C1O (centres undefined)	-26	3	55*	36	-176
COc1ccc(NC(=O)CNC(=O)Cc2cccc3ccccc23)c(OC)c1	-3	4	.	.	.
O=[N+]([O-])c1cc(C(F)(F)F)ccc1NCCCN1CCOCC1	0	-5	3	4	1
Cc1ccc2[nH]c(=O)c3cc(C(=O)N4CCN(C(=O)c5ccco5)CC4)sc3c2c1	-10	-1	60*	-6	-33
Cc1ccc(-c2ccc(=O)n(CC(=O)NCCN3CCCCC3C)n2)cc1 (centres undefined)	-10	-4	53*	10	-2
c1cc(SSc2ccncc2)ccn1	65*	-5	.	.	.
Cn1cnc(C(=O)N2CCN(C(=O)OC(C)(C)C)CC2)c1C(=O)N1CCN(C(=O)OC(C)(C)C)CC1	0	-6	.	.	.
COC(=O)CCC(=O)OC1(C)C(=O)C2=CN(CC(C)C)C(c3ccc(OC)cc3)=CC2=C(Br)C1=O (centres undefined)	.	.	.	.	-28
CC(=O)N1C[C@H]2CON(C)[C@H]2C[C@H]1c1ccc(-c2cccnc2)cc1	13	.	.	.	.
CCCCCNC(=O)c1ccc2c(=O)[nH]c3c(C(=O)NCC4CCCO4)sc(=S)n3c2c1 (centres undefined)	6	25	65*	-2	-13
Cc1ccccc1OCC(=O)NCCNC(=O)c1cccnc1	5	-3	.	.	.
Nc1ccc(N2CCCCC2)c2nonc12	52	9	30	54*	-5
Cc1nc(Cl)sc1C(=O)O	5	-3	4	4	55*
N#CCSc1ccc(-c2nc3ccccc3[nH]2)cn1	23	1	58*	11	-24
O=[N+]([O-])c1cc2oc3c(c2c(C=NCc2ccncc2)c1O)CCCC3	43	29	56*	0	-6
CCCCN(C)CCNC(=O)CN1C(=O)CSc2ccc(S(=O)(=O)N3CCCCC3)cc21	-5	-1	.	.	.
COc1ccc(C(CNC(=O)CNC(=O)c2cccc(C)c2)N2CCCCC2)cc1 (centres undefined)	-4	-1	.	.	.
CCOC(=O)Cc1ccc(NC(=O)c2cccc([N+](=O)[O-])c2)cc1	16	-8	9	11	0
COc1ccccc1CN(C)c1ccc(S(=O)(=O)N2CCN(C)CC2)cn1	-3	-7	.	.	.
SMILES	PfG6PD inh	HKDC1 inh	Diaph inh CS	G6PDH CS	TbHK1 inh
COc1cccc(CNc2ccc(N3CCC(C)CC3)cc2)c1OC	48	15	63*	3	-3
Cc1ccc(C(=O)CSc2nnc(CNc3ccc(F)cc3)o2)cc1	-11	-4	8	2	-2
O=S(=O)(Nc1ccc(NS(=O)(=O)c2ccccc2)c2ccccc12)c1ccccc1	-17	.	.	.	.
N#Cc1c(N2CCCC(O)C2)nc(N)c2c(N)nc3c(c12)CC(=O)N3C12CC3CC(CC(C3)C1)C2 (centres undefined)	-3	27	55*	50	-10
COc1ccc2[nH]c(=O)c(C(c3nnnn3CC3CCCO3)N3CCCCC3)cc2c1 (centres undefined)	13	-7	18	10	-5
COC(=O)c1sccc1NC(=S)NCc1ccc(Cl)cc1	-15	-1	.	.	-13
Cc1ccccc1OCC(=O)OCn1nnc2ccccc2c1=O	6	-2	.	.	-7
CCOc1ccc2[nH]c(=O)c(C(c3nnnn3CC3CCCO3)N3CCc4ccccc4C3)cc2c1 (centres undefined)	2	2	59*	14	-9
COc1ccccc1C(=O)Nc1nnc(S(=O)(=O)N2CCOCC2)s1	-5	1	.	.	.
O=c1c2cc(F)ccc2sn1-c1ccccc1	114*	3	.	.	.
O=C1Nc2cc(C(=O)NCCN3CCCCCC3)ccc2S/C1=C\c1ccccc1	89*	3	.	.	.
COc1ccc(OC)c(Nc2cc(C)c3ccccc3n2)c1	15	6	.	.	.
Cc1cc(NC(=O)c2ccc(Cn3nc(C)c(Br)c3C)o2)no1	3	-9	10	-2	2
c1ccc2c3c([nH]c2c1)-c1[nH]ncc1CC3	51	-2	64*	17	-2
Cc1cccc2cc(C(c3nnnn3CC3CCCO3)N3CCc4ccccc4C3)c(=O)[nH]c12 (centres undefined)	8	22	55*	22	-19
Cc1cc(C)cc(N(CC(=O)NC2CC3CCC2C3)S(C)(=O)=O)c1 (centres undefined)	-5	-1	15	6	6
O=C(O[C@@H]1Cc2c(O)cc(O)cc2O[C@@H]1c1cc(O)c(O)c(O)c1)c1cc(O)c(O)c(O)c1	.	.	74*	5	.
O=C(Nc1nnc(S(=O)(=O)N2CCCCCC2)s1)c1ccccc1	33	7	.	.	.
CCOc1ccccc1NC(=O)CCNS(=O)(=O)c1ccccc1	-3	-4	.	.	.
COc1cccc(C2CC(=O)NC(SC)=C2C#N)c1 (centres undefined)	-26	11	20	-4	-1
COc1ccc2nc(Nc3sc4c(c3C(N)=O)CCCC4)sc2c1	67*	1	26	-13	-10
N#Cc1cccc(N=c2ssnc2Cl)c1	80*	-13	28	4	35
CCN(CC)CCNC(=O)CSc1c2c(nc3cc(Cl)ccc13)CCCC2	4	5	53*	6	-10
COC(=O)/C=C/c1c(C)[nH]c(=O)[nH]c1=O	2	-4	.	.	-25
CCc1ccc2[nH]c(=O)c(C(c3nnnn3CC3CCCO3)N3CCCc4ccccc43)cc2c1 (centres undefined)	15	3	68*	19	-9
COc1ccc(N(CCCN2C(=O)c3cccc4cccc(c34)C2=O)C(=O)c2cccs2)cc1	14	14	67*	6	-10
Nc1c(C(=O)NC2CC2)c2nc3ccccc3nc2n1-c1ccc2c(c1)OCO2	-2	-1	66*	12	0
